In ChEMBL document CHEMBL1671800, “Synthesis and antimycobacterial properties of N-substituted 6-amino-5-cyanopyrazine-2-carboxamides” (2011):
Values after ≈ are worked out from the molar mass of the structure shown. Active and inactive are the calls of the source. No cut-off for these calls is given here.

Legend:
[1] = tested on: Trichophyton mentagrophytes; test: Antifungal activity against Trichophyton mentagrophytes 445 after 72 hrs by broth microdilution method; assay type: functional; conditions: Trichophyton mentagrophytes, 445, 72 h
Summary of the method: (§1)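 Trichophyton mentagrophytes was tested by twofold broth microdilution in MOPS-buffered RPMI 1640 with glutamine, pH 7.0, with final DMSO at most 2.5% (v/v). Incubation was static, dark and humid at 35 °C, and plates were read at 72 and 120 h.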

[2] = tested on: Pichia kudriavzevii; test: Antifungal activity against Candida krusei E28 after 24 hrs by broth microdilution method; assay type: functional; conditions: E28, 24 h
Summary of the method: (§2)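 Broth microdilution. Compounds in DMSO were diluted twofold in RPMI 1640 with glutamine, buffered to pH 7.0 with MOPS. Final DMSO was at most 2.5% (v/v). Plates were incubated statically, in the dark and humid, at 35 °C and read at 24 and 48 h.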

[3] = tested on: Candida albicans; test: Antifungal activity against Candida albicans ATCC 44859 after 24 hrs by broth microdilution method; assay type: functional; conditions: ATCC 44859, 24 h; summary of the method: as §2
[4] = tested on: Mycobacterium avium; test: Antimycobacterial activity against Mycobacterium avium CNCTC My 152/73 after 14 days by microdilution method; assay type: functional; conditions: CNCTC My 152/73, 336 h
Summary of the method: (§3)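 Compounds in DMSO were diluted in Šula's semisynthetic medium, pH 5.5, to final 200–3.125 μg/mL, with DMSO at most 1% (v/v). Mycobacteria were added as a suspension in isotonic saline and grown at 37 °C. MIC was read visually after 14 days as the lowest concentration inhibiting growth.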

[5] = tested on: Mycobacterium kansasii; test: Antimycobacterial activity against Mycobacterium kansasii CNCTC My 235/80 after 6 days by microdilution method; assay type: functional; conditions: CNCTC My 235/80, 144 h
Summary of the method: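 Compounds were dissolved in DMSO and diluted in Šula's semisynthetic medium at pH 5.5, at final concentrations of 200 to 3.125 μg/mL in twofold steps; DMSO stayed ≤1% v/v. The strain was added as a suspension in isotonic saline and incubated at 37 °C. Growth was read visually after 6 days; MIC is the lowest concentration that inhibited growth. Pyrazinamide served as standard.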

[6] = tested on: Lichtheimia corymbifera; test: Antifungal activity against Absidia corymbifera 272 after 48 hrs by broth microdilution method; assay type: functional; conditions: Lichtheimia corymbifera, 272, 48 h; summary of the method: as §2
[7] = tested on: Staphylococcus aureus; test: Antibacterial activity against methicillin-resistant Staphylococcus aureus H 5996/08 after 24 to 48 hrs by broth microdilution method; assay type: functional, organism-based
Summary of the method: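 Strains were subcultured on Mueller-Hinton agar at 35 °C, and the inoculum was suspended in 0.85% saline to 0.5 McFarland (1.5×10^8 CFU/mL). Microdilution was done in Mueller-Hinton broth, pH 7.0, with final DMSO at most 1% (v/v). MIC, set at 95% growth inhibition versus control, was read after 24 and 48 h of static incubation at 35 °C.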

[8] = tested on: Lichtheimia corymbifera; test: Antifungal activity against Absidia corymbifera 272 after 24 hrs by broth microdilution method; assay type: functional; conditions: Lichtheimia corymbifera, 272, 24 h; summary of the method: as §2
[9] = tested on: Candida albicans; test: Antifungal activity against Candida albicans ATCC 44859 after 48 hrs by broth microdilution method; assay type: functional; conditions: ATCC 44859, 48 h; summary of the method: as §2
[10] = tested on: Candida tropicalis; test: Antifungal activity against Candida tropicalis 156 after 24 hrs by broth microdilution method; assay type: functional; conditions: Candida tropicalis, 156, 24 h; summary of the method: as §2
[11] = tested on: Klebsiella pneumoniae; test: Antibacterial activity against Klebsiella pneumoniae D11750/08 after 24 to 48 hrs by broth microdilution method; assay type: functional, organism-based
[12] = tested on: Escherichia coli; test: Antibacterial activity against Escherichia coli CCM 4517 after 24 to 48 hrs by broth microdilution method; assay type: functional, organism-based
Summary of the method: (§4)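 Strains subcultured on Mueller-Hinton agar at 35 °C and passaged onto MHA before testing. Inoculum suspended in sterile 0.85% saline and adjusted to 0.5 McFarland (1.5×10^8 CFU/mL). Compounds in DMSO (final ≤1% v/v) in Mueller-Hinton broth at pH 7.0, with medium and DMSO-alone controls. Static incubation at 35 °C; MIC taken as 95% growth inhibition versus control at 24 and 48 h.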

[13] = tested on: Trichophyton mentagrophytes; test: Antifungal activity against Trichophyton mentagrophytes 445 after 120 hrs by broth microdilution method; assay type: functional; conditions: Trichophyton mentagrophytes, 445, 120 h; summary of the method: as §1
[14] = tested on: Pichia kudriavzevii; test: Antifungal activity against Candida krusei E28 after 48 hrs by broth microdilution method; assay type: functional; conditions: E28, 48 h; summary of the method: as §2
[15] = tested on: Enterobacter sp.; test: Antibacterial activity against Enterobacter sp. J 14365/ 08 after 24 to 48 hrs by broth microdilution method; assay type: functional, organism-based
[16] = tested on: Pseudomonas aeruginosa; test: Antibacterial activity against Pseudomonas aeruginosa CCM 1961 after 24 to 48 hrs by broth microdilution method; assay type: functional, organism-based; summary of the method: as §4
[17] = tested on: Trichosporon beigelii; test: Antifungal activity against Trichosporon beigelii 1188 after 48 hrs by broth microdilution method; assay type: functional; conditions: Trichosporon beigelii, 1188, 48 h; summary of the method: as §2
[18] = tested on: Candida tropicalis; test: Antifungal activity against Candida tropicalis 156 after 48 hrs by broth microdilution method; assay type: functional; conditions: Candida tropicalis, 156, 48 h; summary of the method: as §2
[19] = tested on: Aspergillus fumigatus; test: Antifungal activity against Aspergillus fumigatus 231 after 24 hrs by broth microdilution method; assay type: functional; conditions: Aspergillus fumigatus, 231, 24 h; summary of the method: as §2
[20] = tested on: Mycobacterium tuberculosis; test: Antimycobacterial activity against Mycobacterium tuberculosis H37Rv CNCTC My 331/88 after 14 days by microdilution method; assay type: functional; conditions: H37Rv CNCTC My 331/88, 336 h; summary of the method: as §3
[21] = tested on: Staphylococcus aureus; test: Antibacterial activity against Staphylococcus aureus CCM 4516/08 after 24 to 48 hrs by broth microdilution method; assay type: functional, organism-based; summary of the method: as §4
[22] = tested on: Klebsiella pneumoniae; test: Antibacterial activity against ESBL-positive Klebsiella pneumoniae J 14368/08 after 24 to 48 hrs by broth microdilution method; assay type: functional, organism-based
[23] = tested on: Trichosporon beigelii; test: Antifungal activity against Trichosporon beigelii 1188 after 24 hrs by broth microdilution method; assay type: functional; conditions: Trichosporon beigelii, 1188, 24 h; summary of the method: as §2
[24] = tested on: Mycobacterium avium; test: Antimycobacterial activity against Mycobacterium avium CNCTC My 80/72 after 14 days by microdilution method; assay type: functional; conditions: CNCTC My 80/72, 336 h; summary of the method: as §3
[25] = tested on: Aspergillus fumigatus; test: Antifungal activity against Aspergillus fumigatus 231 after 48 hrs by broth microdilution method; assay type: functional; conditions: Aspergillus fumigatus, 231, 48 h; summary of the method: as §2
[26] = tested on: Staphylococcus epidermidis; test: Antibacterial activity against Staphylococcus epidermidis H 6966/08 after 24 to 48 hrs by broth microdilution method; assay type: functional, organism-based
[27] = tested on: Nakaseomyces glabratus; test: Antifungal activity against Candida glabrata 20/I after 24 hrs by broth microdilution method; assay type: functional; summary of the method: as §2
[28] = tested on: Nakaseomyces glabratus; test: Antifungal activity against Candida glabrata 20/I after 48 hrs by broth microdilution method; assay type: functional; summary of the method: as §2

| SMILES | MIC [1] | MIC [2] | MIC [3] | MIC [4] | MIC [5] | MIC [6] | Activity [7] | MIC [8] | MIC [9] | MIC [10] | Activity [11] | Activity [12] | MIC [13] | MIC [14] | Activity [15] | Activity [16] | MIC [17] | MIC [18] | MIC [19] | MIC [20] | further results |
| --- | --- | --- | --- | --- | --- | --- | --- | --- | --- | --- | --- | --- | --- | --- | --- | --- | --- | --- | --- | --- | --- |
| N#Cc1ncc(C(N)=O)nc1Cl | 62.5 µM (≈ 11.4 µg/mL) | > 500 µM | 125 µM (≈ 22.8 µg/mL) | 25 µg/mL (≈ 137 µM) | 25 µg/mL (≈ 137 µM) | 250 µM (≈ 45.6 µg/mL) | inactive | 250 µM (≈ 45.6 µg/mL) | 125 µM (≈ 22.8 µg/mL) | > 500 µM | inactive | inactive | 62.5 µM (≈ 11.4 µg/mL) | > 500 µM | inactive | inactive | > 500 µM | > 500 µM | > 500 µM | 25 µg/mL (≈ 137 µM) | Activity [21]: inactive; Activity [22]: inactive; MIC [23]: > 500 µM; MIC [24]: 25 µg/mL (≈ 137 µM); MIC [25]: > 500 µM; Activity [26]: inactive; MIC [27]: > 500 µM; MIC [28]: > 500 µM |
| CCCCCNc1nc(C(N)=O)cnc1C#N | > 250 µM | 62.5 µM (≈ 14.6 µg/mL) | 250 µM (≈ 58.3 µg/mL) | > 200 µg/mL | > 200 µg/mL | > 250 µM | inactive | 125 µM (≈ 29.2 µg/mL) | > 250 µM | > 250 µM | inactive | inactive | > 250 µM | 250 µM (≈ 58.3 µg/mL) | inactive | inactive | > 250 µM | > 250 µM | 250 µM (≈ 58.3 µg/mL) | > 200 µg/mL | Activity [21]: inactive; Activity [22]: inactive; MIC [23]: > 250 µM; MIC [24]: > 200 µg/mL; MIC [25]: > 250 µM; Activity [26]: inactive; MIC [27]: 250 µM (≈ 58.3 µg/mL); MIC [28]: > 250 µM |
